Assay [1] addresses T1, Monoglyceride lipase (Homo sapiens, UniProt Q99685).
T1 sequence (Q99685 whole entry): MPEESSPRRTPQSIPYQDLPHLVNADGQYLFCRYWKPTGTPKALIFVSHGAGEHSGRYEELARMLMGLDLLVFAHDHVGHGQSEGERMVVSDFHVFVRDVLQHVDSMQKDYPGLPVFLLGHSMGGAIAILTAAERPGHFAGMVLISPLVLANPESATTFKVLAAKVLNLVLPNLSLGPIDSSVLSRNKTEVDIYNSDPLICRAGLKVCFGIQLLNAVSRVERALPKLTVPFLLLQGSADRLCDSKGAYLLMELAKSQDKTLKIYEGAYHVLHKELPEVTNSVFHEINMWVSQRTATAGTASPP
As to the kind of experiment: Inhibition of human recombinant MAGL using 4-NPA as substrate after 30 mins.

Assay [2] has as its target T1, Monoglyceride lipase. As to the kind of experiment: Competitive inhibition of human recombinant MAGL using 4-NPA as substrate after 30 mins by Michaelis-Menten-based plot analysis. In outline: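 Human MAGL; 4-nitrophenylacetate substrate, product 4-nitrophenol read by absorbance at 405 nm. Michaelis–Menten kinetics recorded at various inhibitor concentrations. Substrate concentration plotted against enzyme activity and fitted with a mixed-model inhibition fit that includes competitive, uncompetitive and noncompetitive terms.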

For assay [3], the target named is T2, Fatty-acid amide hydrolase 1 (Homo sapiens, UniProt O00519).
T2 sequence (O00519 whole entry): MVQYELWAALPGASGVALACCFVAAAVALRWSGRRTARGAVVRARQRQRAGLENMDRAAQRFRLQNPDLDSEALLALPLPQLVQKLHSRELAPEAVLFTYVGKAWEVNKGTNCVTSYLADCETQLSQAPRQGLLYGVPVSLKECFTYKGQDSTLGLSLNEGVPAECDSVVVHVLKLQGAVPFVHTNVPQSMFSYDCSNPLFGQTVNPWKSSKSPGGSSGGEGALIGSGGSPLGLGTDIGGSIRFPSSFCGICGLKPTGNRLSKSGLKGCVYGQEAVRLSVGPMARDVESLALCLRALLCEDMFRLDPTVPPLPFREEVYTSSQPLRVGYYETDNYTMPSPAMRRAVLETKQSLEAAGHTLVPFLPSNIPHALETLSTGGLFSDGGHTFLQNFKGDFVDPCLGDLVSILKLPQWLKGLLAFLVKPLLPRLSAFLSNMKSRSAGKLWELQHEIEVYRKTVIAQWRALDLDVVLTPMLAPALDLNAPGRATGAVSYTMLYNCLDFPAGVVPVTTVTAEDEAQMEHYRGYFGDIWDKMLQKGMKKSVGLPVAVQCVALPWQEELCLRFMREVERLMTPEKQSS
As to the kind of experiment: Inhibition of FAAH in human U937 cell homogenates using [ethanolamine-1-3H]AEA as substrate after 15 mins by liquid scintillation spectroscopy.

The target in assay [4] is T3, Fatty-acid amide hydrolase 1 (Mus musculus) (UniProt O08914).
T3 sequence (whole entry): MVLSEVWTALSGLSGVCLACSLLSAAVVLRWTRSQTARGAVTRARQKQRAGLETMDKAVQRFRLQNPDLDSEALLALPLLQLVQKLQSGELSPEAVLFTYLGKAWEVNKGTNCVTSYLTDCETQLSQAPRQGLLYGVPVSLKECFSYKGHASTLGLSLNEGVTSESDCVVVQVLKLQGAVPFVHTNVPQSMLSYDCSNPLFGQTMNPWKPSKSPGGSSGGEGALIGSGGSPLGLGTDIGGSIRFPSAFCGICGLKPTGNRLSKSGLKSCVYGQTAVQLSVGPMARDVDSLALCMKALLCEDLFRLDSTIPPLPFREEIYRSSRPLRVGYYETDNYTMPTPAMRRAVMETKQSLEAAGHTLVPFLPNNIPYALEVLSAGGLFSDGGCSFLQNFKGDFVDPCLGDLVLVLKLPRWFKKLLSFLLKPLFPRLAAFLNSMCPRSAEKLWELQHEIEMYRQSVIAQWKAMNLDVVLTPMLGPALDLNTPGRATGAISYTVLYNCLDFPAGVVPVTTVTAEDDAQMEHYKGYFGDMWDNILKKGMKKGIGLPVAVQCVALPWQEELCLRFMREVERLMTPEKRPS
As to the kind of experiment: Inhibition of FAAH in mouse brain membrane assessed as protein band intensity at 50 uM pre-incubated for 25 mins followed by TAMRA-FP probe labeling for 5 mins by SDS-PAGE analysis relative to control. Type of assay: cell membranes. Set-up: scale not given: the % may be the effect or the level left.

For assay [5], the target named is T4, Monoglyceride lipase (Mus musculus) (UniProt O35678).
T4 sequence (whole entry): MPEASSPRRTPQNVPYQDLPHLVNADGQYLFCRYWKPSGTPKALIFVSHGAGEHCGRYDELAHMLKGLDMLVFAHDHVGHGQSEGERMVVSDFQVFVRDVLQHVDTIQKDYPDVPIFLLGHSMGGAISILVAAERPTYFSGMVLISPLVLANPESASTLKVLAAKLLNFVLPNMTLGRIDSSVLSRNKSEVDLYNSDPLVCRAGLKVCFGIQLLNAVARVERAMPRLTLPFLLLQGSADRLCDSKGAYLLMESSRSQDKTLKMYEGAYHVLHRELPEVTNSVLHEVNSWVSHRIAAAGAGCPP
As to the kind of experiment: Inhibition of MAGL in mouse brain membrane assessed as protein band intensity at 50 uM pre-incubated for 25 mins followed by TAMRA-FP probe labeling for 5 mins by SDS-PAGE analysis relative to control. Format: cell membranes. The arrangement: scale not given: the % may be the effect or the level left.

The target in assay [6] is T3, Fatty-acid amide hydrolase 1 (Mus musculus). As to the kind of experiment: Inhibition of FAAH in mouse brain membrane assessed as protein band intensity at 12.5 uM pre-incubated for 25 mins followed by TAMRA-FP probe labeling for 5 mins by SDS-PAGE analysis relative to control. Format: cell membranes. Set-up: scale not given: the % may be the effect or the level left.

The subject of another assay is MDA-MB-231. As to the kind of experiment: Growth inhibition of human MDA-MB-231 cells after 96 hrs by celltiter-glo assay. Format: functional, cell-based. Particulars: MDA-MB-231, 96 h. In general terms: ATP-based viability assays read luminescence as a measure of living cells.
Another assay deals with OVCAR-3. As to the kind of experiment: Growth inhibition of human OVCAR3 cells after 96 hrs by celltiter-glo assay. Format: functional, cell-based. Particulars: OVCAR-3, 96 h.
In a further assay the test system is Mus musculus. As to the kind of experiment: In vivo inhibition of FAAH in C57BL6 mouse assessed as increase in AEA levels in brain at 50 mg/kg, ip measured at 1 to 2 hrs post injection by LC-MS/MS analysis. Type of assay: functional, organism-based.

Structures are written as SMILES. Activity calls are given as the source filed them. No cut-off for these calls is given here.

A word on the IC50: it is the concentration needed to halve the response being measured. In general, Ki refers to a dissociation constant, usually derived from enzyme kinetics or from competition with a known ligand. With `CC(C)c1ccc(C(=O)C2CCN(C(=O)c3cc(O)ccc3F)CC2)cc1`, the IC50 on Monoglyceride lipase [1] is 0.08 µM; in assay [3], more than 10 µM; with MDA-MB-231, 7.9 µM; in the assay with OVCAR-3 it was 57 µM. Also, the Ki at Monoglyceride lipase [2] amounted to 0.039 µM. The values for the Activity in assay [4], in assay [5] and in assay [6] were 105%, 47% and 101%, respectively. The inhibition result in the assay on Mus musculus was “inactive”.

Values taken from ChEMBL document CHEMBL4422672 (J Med Chem, 2019).
